The values that follow come from the array DNA melting data of Ke et al. (doi:10.1101/2024.01.08.574731).

The nature of series [1]: melting temperature; fluorescence melt of hairpins on a sequencing array, two-state fit, raised by 9.35 °C to match UV melts. The note with it: sodium 0.088 M. Summed up: (§1)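 Cy3 fluorescence of library hairpins on a sequenced MiSeq flow cell, with annealed Cy3 and quencher oligos, was imaged in 50 mM Na-HEPES pH 8.0, 25 mM NaCl in 2.5 °C steps up to 60 °C. Signals were normalised to pre-quench Cy3 and to control variants. Melting temperature and folding enthalpy came from bootstrapped two-state fits, inverse-variance combined over four replicates. Fitted temperatures were raised by 9.35 °C to match UV melts.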

The nature of series [2]: folding enthalpy; higher = less favourable; fluorescence melt of hairpins on a sequencing array, two-state fit. The note with it: sodium 0.088 M. Summed up:
as §1

Regarding GATCGTTTTACGATC ((((((...)))))), the Tm in series [1] is 60.1 °C. In addition, the folding enthalpy in series [2] was -40.8 kcal/mol.
In the case of GATCTAAACATAGATC ((((((....)))))), in series [1], the Tm was determined as 37 °C. Also, the folding enthalpy in series [2] is -26.9 kcal/mol.
On to GATCTAAACGTAGATC ((((((....)))))), for which, in series [1], the Tm turned out to be 35.8 °C. Moreover, in series [2], the folding enthalpy was -28.7 kcal/mol.
As for GATCTAACCTAGATC ((((((...)))))), in series [1], the Tm was 38.1 °C. For the same sequence, in series [2], the folding enthalpy is -29 kcal/mol.
As to GATCTAACGCTAGATC ((((((....)))))), in series [1], the Tm came to 38.1 °C. Moreover, in series [2], the folding enthalpy was -20.7 kcal/mol.
In the case of GATCTAAGAATAGATC ((((((....)))))), the Tm in series [1] was determined as 34 °C. For the same sequence, the folding enthalpy in series [2] was -20.4 kcal/mol.
Consider GATCTAAGTCTAGATC ((((((....)))))), for which, in series [1], the Tm was determined as 37.7 °C. In addition, the folding enthalpy in series [2] is -25.4 kcal/mol.
On to GATCTAAGTTTAGATC ((((((....)))))), for which the Tm in series [1] was found to be 41.9 °C. Further, in series [2], the folding enthalpy was -30 kcal/mol.
On to GATCTAATTCTAGATC ((((((....)))))), for which the Tm in series [1] is 37 °C. Further, the folding enthalpy in series [2] was -29.9 kcal/mol.
With GATCTACAACTAGATC ((((((....)))))), the Tm in series [1] came to 34.1 °C. Further, in series [2], the folding enthalpy is -25.6 kcal/mol.
On to GATCTACACTTAGATC ((((((....)))))), for which the Tm in series [1] turned out to be 43.4 °C. In series [2], the folding enthalpy is -44.7 kcal/mol.
On to GATCTACATGTAGATC ((((((....)))))), for which the Tm in series [1] amounted to 52.5 °C. In addition, the folding enthalpy in series [2] was -45.9 kcal/mol.
In the case of GATCTACATTTAGATC ((((((....)))))), the Tm in series [1] is 39 °C. The folding enthalpy in series [2] is -35.3 kcal/mol.
For GATCTACCATAGATC ((((((...)))))), the Tm in series [1] is 37.5 °C. The folding enthalpy in series [2] was -30.5 kcal/mol.
In the case of GATCTACGACTAGATC ((((((....)))))), the Tm in series [1] turned out to be 35 °C. For the same sequence, the folding enthalpy in series [2] was -32.1 kcal/mol.
As for GATCTACGAGTAGATC ((((((....)))))), the Tm in series [1] came out at 52.3 °C. The folding enthalpy in series [2] was -37.8 kcal/mol.
With GATCTACGCATAGATC ((((((....)))))), the Tm in series [1] worked out at 42.7 °C. In series [2], the folding enthalpy is -28.5 kcal/mol.
Taken in the same sequence, the figures for GATCTACGGCTAGATC ((((((....)))))) were 37.1 °C and -28.7 kcal/mol.
As for GATCTACGGTAGATC ((((((...)))))), the Tm in series [1] turned out to be 41.4 °C. In addition, the folding enthalpy in series [2] is -37.3 kcal/mol.
Regarding GATCTACGTCTAGATC ((((((....)))))), the Tm in series [1] is 40.7 °C. Further, the folding enthalpy in series [2] is -20.7 kcal/mol.
The corresponding values for GATCTACGTTTAGATC ((((((....)))))) are 39.1 °C and -32.4 kcal/mol.
With GATCTACTATTAGATC ((((((....)))))), the Tm in series [1] came to 38.6 °C. In addition, the folding enthalpy in series [2] is -33.1 kcal/mol.
As for GATCTACTCTAGATC ((((((...)))))), in series [1], the Tm turned out to be 40.6 °C. Besides, the folding enthalpy in series [2] is -31 kcal/mol.
On to GATCTAGAAGTAGATC ((((((....)))))), for which, in series [1], the Tm was determined as 39.9 °C. The folding enthalpy in series [2] is -27.6 kcal/mol.
Consider GATCTAGAGATAGATC ((((((....)))))), for which, in series [1], the Tm amounted to 39.1 °C. Moreover, the folding enthalpy in series [2] is -26.2 kcal/mol.
Regarding GATCTAGAGCTAGATC ((((((....)))))), in series [1], the Tm amounted to 39.4 °C. Besides, the folding enthalpy in series [2] is -29.4 kcal/mol.
Turning to GATCTAGATATAGATC ((((((....)))))), the Tm in series [1] came out at 46.8 °C. In series [2], the folding enthalpy is -34.4 kcal/mol.
In the case of GATCTAGCCGTAGATC ((((((....)))))), in series [1], the Tm is 44.5 °C. For the same sequence, the folding enthalpy in series [2] is -31.2 kcal/mol.
Turning to GATCTAGCCTTAGATC ((((((....)))))), the Tm in series [1] is 44.4 °C. In series [2], the folding enthalpy is -38.6 kcal/mol.
Turning to GATCTAGGATTAGATC ((((((....)))))), the Tm in series [1] turned out to be 44.8 °C. The folding enthalpy in series [2] was -29.1 kcal/mol.
GATCTAGGCGTAGATC ((((((....)))))): the Tm in series [1] is 45.4 °C. Also, the folding enthalpy in series [2] was -32.4 kcal/mol.
Regarding GATCTAGGTATAGATC ((((((....)))))), in series [1], the Tm was 47.5 °C. The folding enthalpy in series [2] is -34.7 kcal/mol.
GATCTAGGTCTAGATC ((((((....)))))): the Tm in series [1] was 46.2 °C. In addition, the folding enthalpy in series [2] was -37.1 kcal/mol.
Turning to GATCTAGTCCTAGATC ((((((....)))))), in series [1], the Tm was 47.4 °C. In series [2], the folding enthalpy was -31.9 kcal/mol.
With GATCTAGTCTAGATC ((((((...)))))), the Tm in series [1] was determined as 41.1 °C. Further, the folding enthalpy in series [2] is -34.2 kcal/mol.
Turning to GATCTAGTTCTAGATC ((((((....)))))), in series [1], the Tm came out at 46.6 °C. Besides, the folding enthalpy in series [2] was -34.8 kcal/mol.
The corresponding values for GATCTATACCTAGATC ((((((....)))))) are 43.2 °C and -34.7 kcal/mol.
Turning to GATCTATACTTAGATC ((((((....)))))), the Tm in series [1] came to 45.6 °C. Moreover, in series [2], the folding enthalpy was -46.9 kcal/mol.
With GATCTATAGTAGATC ((((((...)))))), in series [1], the Tm amounted to 38.6 °C. In addition, the folding enthalpy in series [2] is -22.4 kcal/mol.
GATCTATATCTAGATC ((((((....)))))): in series [1], the Tm stood at 36.2 °C. In addition, the folding enthalpy in series [2] was -27.6 kcal/mol.
For the sequence GATCTATCATTAGATC ((((((....)))))), the Tm in series [1] came out at 42.1 °C. For the same sequence, in series [2], the folding enthalpy is -28.2 kcal/mol.
Consider GATCTATCTCTAGATC ((((((....)))))), for which the Tm in series [1] worked out at 39.6 °C. Further, the folding enthalpy in series [2] is -28.3 kcal/mol.
Regarding GATCTATCTGTAGATC ((((((....)))))), the Tm in series [1] is 42.9 °C. The folding enthalpy in series [2] is -33.9 kcal/mol.
As to GATCTATGACTAGATC ((((((....)))))), the Tm in series [1] was found to be 37.1 °C. The folding enthalpy in series [2] was -26.7 kcal/mol.
Taken in the same sequence, the figures for GATCTATGCCTAGATC ((((((....)))))) were 41 °C and -33.3 kcal/mol.
Consider GATCTATGTATAGATC ((((((....)))))), for which the Tm in series [1] was found to be 48.2 °C. Also, the folding enthalpy in series [2] was -36.9 kcal/mol.
As to GATCTATTGATAGATC ((((((....)))))), in series [1], the Tm stood at 44.7 °C. Moreover, the folding enthalpy in series [2] is -28.8 kcal/mol.
Taken in the same sequence, the figures for GATCTCAAATGAGATC ((((((....)))))) were 50 °C and -37.8 kcal/mol.
For GATCTCAACGGAGATC ((((((....)))))), in series [1], the Tm is 52.3 °C. For the same sequence, the folding enthalpy in series [2] is -35 kcal/mol.
On to GATCTCAAGGAGATC ((((((...)))))), for which the Tm in series [1] was 54.2 °C. In addition, in series [2], the folding enthalpy was -37.4 kcal/mol.
Take GATCTCAATGAGATC ((((((...)))))): the Tm in series [1] was 50.6 °C. In series [2], the folding enthalpy is -35.9 kcal/mol.
Consider GATCTCAATGGAGATC ((((((....)))))), for which, in series [1], the Tm amounted to 51.5 °C. In addition, the folding enthalpy in series [2] was -40.6 kcal/mol.
Consider GATCTCACACGAGATC ((((((....)))))), for which the Tm in series [1] came out at 52.4 °C. Further, in series [2], the folding enthalpy is -41.5 kcal/mol.
With GATCTCACCCGAGATC ((((((....)))))), the Tm in series [1] was found to be 53.1 °C. Besides, in series [2], the folding enthalpy was -39.5 kcal/mol.
Take GATCTCACCTGAGATC ((((((....)))))): in series [1], the Tm is 53.5 °C. For the same sequence, the folding enthalpy in series [2] was -44.1 kcal/mol.
Taken in the same sequence, the figures for GATCTCAGAAGAGATC ((((((....)))))) were 50.6 °C and -33.5 kcal/mol.
Consider GATCTCAGCAGAGATC ((((((....)))))), for which the Tm in series [1] worked out at 58.2 °C. Also, the folding enthalpy in series [2] is -31.9 kcal/mol.
